This passage reports Activity, IC50 and Ki results from ChEMBL document CHEMBL4715801, “Discovery of Mycobacterium tuberculosis InhA Inhibitors by Binding Sites Comparison and Ligands Prediction” (J Med Chem, 2016).

Assay [1] can be described thus: Inhibition of Mycobacterium tuberculosis InhA assessed as residual enzyme activity by measuring NADH oxidation at 100 uM incubated for 10 mins by spectrophotometry.
Assay [2] can be described thus: Inhibition of Mycobacterium tuberculosis InhA assessed as effect on NADH oxidation incubated for 10 mins by spectrophotometry.
A short description of assay [3]: Mixed type inhibition of Mycobacterium tuberculosis InhA assessed as effect on NADH oxidation incubated for 10 mins by spectrophotometry. In outline:
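Inhibition type and Ki were taken from the continuous spectrophotometric InhA assay. DD-CoA was the substrate, and its Km was determined alongside.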

For the compound `Cc1c(CN(C)C(=O)/C=C/c2cnc3c(c2)CCC(=O)N3)c2ccccc2n1C`, the Activity in assay [1] is more than 50%.

As for `Oc1cc(Cl)ccc1Oc1ccc(Cl)cc1Cl`, the Activity in assay [1] is more than 50%.

The IC50 is the concentration needed to halve the response being measured. Regarding `COc1ccc(-c2[nH]c3ccccc3c2CCC(=O)Nc2ncccc2C)cc1`, the IC50 in assay [2] is 14 µM. For the same compound, in assay [1], the Activity is more than 50%.

What is called Ki is a measure of affinity in units of concentration, obtained from inhibition or displacement. `Cc1cc2ncn(Cc3ccc(Cl)c(Cl)c3)c2cc1C`: the IC50 in assay [2] worked out at 10 µM. Besides, the Activity in assay [1] was more than 50%. For the same compound, the Ki in assay [3] amounted to 4 µM.
